Hits are enriched below; roughly 2.3% of the tested compounds scored in any of these assays.
STAT3 inh – STAT3 signaling inhibition | U3A cells, IL-6 STAT3-luciferase reporter, luminescence; host cell line lacks STAT1 | inhibition, % at 5.5 µM | actives 0.89% (n = 190,000) | AID 862;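 active = inhibition above the mean inhibition across all screened compounds plus 3 SD, cut at about 44% in these data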
TRAIL sens C8 – caspase-8 TRAIL sensitization; AID 624354; NB7+C8 cells + TRAIL, ATPlite viability luminescence; inhibition (viability loss, TRAIL sensitization), % at 10 µM; actives 1% (n = 360,000);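 active = compounds causing at least 50% loss of cell viability in the single-dose screen, relative to plate controls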
PPC-1+TRAIL kill – PPC-1 cancer cell killing with TRAIL present; PPC-1 cells + TRAIL, ATPLite viability luminescence; cell killing (% activity), % at 4 µM or 5 µM; actives 0.41% (n = 220,000);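 active = cell killing above 50% in the first pass at 4 µM, then a duplicate retest at 5 µM averaging 50% or more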
HSP90 inh – inhibitors of HSP90 luciferase refolding in rabbit reticulocyte lysate; actives 0.91% (n = 290,000); luciferase refolding luminescence, 3 h; inhibition, % at 5.6 µM;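 active = inhibition above the screen-wide mean plus 3 SD, computed separately per campaign, cut at about 16% in these data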;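 also: inhibitors lower the luminescence because luciferase stays unfolded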
STAT3 act – activators of IL-6 induced STAT3 signaling; U3A cells, IL-6 STAT3-luciferase reporter, luminescence; 100% = signal with IL-6 EC80 alone; activation (% of control), % at 5.6 µM; actives 0.91% (n = 190,000);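 active = activation above the screen-wide mean of compound activation plus 3 SD, cut at about 130% in these data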
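Assay system – human STAT1-deficient U3A cells with stable STAT3-luciferase reporter · Also added – IL-6 (33 ng/mL) · Schedule – compound 1 h, then IL-6 6 h at 37 °C · Technique – reporter luminescence signal · Evaluation – % activation versus median of IL-6-stimulated wells · Benchmarks – IL-6-only wells as 100% reference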
STAT1 blocker – inhibitors of IFN-gamma induced STAT1 signaling; NIH 3T3 STAT1-luciferase reporter, luminescence; inhibition, % at 5.5 µM; actives 0.35% (n = 200,000); AID 920;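 active = inhibition above a set limit, the mean inhibition across all tested compounds plus 3 SD, cut at about 34% in these data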
HSP90 inh confirm – confirmation of HSP90 inhibitors; rabbit reticulocyte lysate, luciferase refolding luminescence, 3 h; inhibition, % at 5.9 µM; shares compounds with HSP90 inh; actives 64% (n = 2,300); in the data active = inhibition above about 18%
FLuc counter – counter-screen for HSP90 inhibitors: inhibitors of firefly luciferase. purified native firefly luciferase, luminescence. actives 48% (n = 2,300). shares compounds with HSP90 inh. inhibition, % at 5.9 µM;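 active = inhibition above the mean inhibition of all tested sample wells plus 3 SD, cut at about 10% in these data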
Target sequence (P08659 whole entry, looked up): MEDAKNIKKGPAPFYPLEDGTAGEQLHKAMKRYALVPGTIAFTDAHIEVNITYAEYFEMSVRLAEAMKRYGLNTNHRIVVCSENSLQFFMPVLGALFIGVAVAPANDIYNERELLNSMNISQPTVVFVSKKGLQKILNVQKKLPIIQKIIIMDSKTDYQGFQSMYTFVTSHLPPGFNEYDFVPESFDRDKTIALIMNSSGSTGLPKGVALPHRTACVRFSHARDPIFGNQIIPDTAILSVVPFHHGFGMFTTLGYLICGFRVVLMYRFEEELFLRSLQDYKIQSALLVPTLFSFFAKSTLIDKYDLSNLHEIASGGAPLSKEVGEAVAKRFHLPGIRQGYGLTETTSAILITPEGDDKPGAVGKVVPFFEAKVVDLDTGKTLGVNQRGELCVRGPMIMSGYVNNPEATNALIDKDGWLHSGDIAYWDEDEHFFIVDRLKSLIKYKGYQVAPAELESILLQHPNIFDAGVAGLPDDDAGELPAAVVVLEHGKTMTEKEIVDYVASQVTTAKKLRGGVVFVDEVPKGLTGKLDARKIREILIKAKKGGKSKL
Large screens that a line does not name were inactive (follow-up assays come after a bar, where shown).

CS(=O)(=O)c1ccc(C(=O)CN2C(=O)NC3(CCCc4ccccc43)C2=O)cc1 (centres undefined)	none (no result: STAT3 inh, PPC-1+TRAIL kill, HSP90 inh, STAT3 act, STAT1 blocker)
O=C(Nc1ccncc1)C1CCN(S(=O)(=O)c2cccs2)CC1	none
O=C1CC(c2ccc3c(c2)OCCO3)Oc2ccc([N+](=O)[O-])cc21 (centres undefined)	TRAIL sens C8 64, HSP90 inh 55 (no result: STAT3 inh, PPC-1+TRAIL kill, STAT3 act, STAT1 blocker) | HSP90 inh confirm 66 | FLuc counter 64
CC(C)(C)c1ccc(Cn2c(=O)cnc3ccccc32)cc1	HSP90 inh 22 (no result: STAT3 inh, PPC-1+TRAIL kill, STAT3 act, STAT1 blocker) | HSP90 inh confirm 53 | FLuc counter 34
O=C(Nc1ccc(Br)cn1)c1coc(=O)c(Br)c1	HSP90 inh 30 (no result: STAT3 inh, STAT3 act, STAT1 blocker) | HSP90 inh confirm 21 | FLuc counter inactive
CC(C)(C)c1ccc(C(=O)Nc2ccc(CC(=O)O)cc2)o1	STAT3 inh 83, HSP90 inh 22, STAT1 blocker 54 | HSP90 inh confirm 23 | FLuc counter inactive
c1ccn2c(SCc3ccc4c(c3)OCCO4)nnc2c1	none
Cc1c(C(=O)O)cccc1-c1ccc(/C=C2\SC(=O)NC2=O)o1	HSP90 inh 29 (no result: STAT3 inh, PPC-1+TRAIL kill, STAT3 act, STAT1 blocker) | HSP90 inh confirm 39 | FLuc counter 17
Cc1ccc(NCCC(=O)c2cccs2)cc1	none
Cc1c(C(=O)O)cccc1-c1ccc(/C=C2/NC(=O)N(c3ccccc3)C2=O)o1	HSP90 inh 33 | HSP90 inh confirm 28 | FLuc counter inactive
CCOC(=O)C(=O)Nc1ccc([N+](=O)[O-])cc1OC	HSP90 inh 22 | HSP90 inh confirm inactive | FLuc counter inactive
O=C(COc1nncc2ccccc12)NCC(F)(F)F	none
CCOC(=O)c1c(S(=O)(=O)N2CCCC(C(=O)Nc3cccc(C)n3)C2)c(C)n(C)c1C (centres undefined)	HSP90 inh 21 (no result: STAT3 inh, PPC-1+TRAIL kill, STAT3 act, STAT1 blocker) | HSP90 inh confirm inactive | FLuc counter inactive
CCOc1ccc(NC(=O)c2cccnc2C(=O)O)cc1	none
Cc1[nH]n(-c2ccccc2)c(=O)c1C(c1cccc([N+](=O)[O-])c1O)c1c(C)[nH]n(-c2ccccc2)c1=O	HSP90 inh 24 | HSP90 inh confirm inactive | FLuc counter inactive
CCOc1ccc(OCc2ccc(C(=O)N3CCCC3)o2)cc1	HSP90 inh 30 | HSP90 inh confirm 19 | FLuc counter inactive
Cc1ccc(-c2csc(Nc3ccccn3)n2)cc1	TRAIL sens C8 62, HSP90 inh 19 (no result: STAT3 inh, PPC-1+TRAIL kill, STAT3 act, STAT1 blocker) | HSP90 inh confirm 26 | FLuc counter 17
Cc1cccc(-c2cc3nc(C)c(C)c(NCCCn4ccnc4)n3n2)c1	HSP90 inh 19 (no result: STAT3 inh, STAT3 act, STAT1 blocker) | HSP90 inh confirm inactive | FLuc counter inactive
O=C(OCC(F)(F)F)c1cccc(COc2ccc3ccccc3c2)c1	STAT3 inh 102, HSP90 inh 25, STAT1 blocker 88 | HSP90 inh confirm 93 | FLuc counter 22
CC(=O)O/N=C/c1c(C)c(C=O)n2ccccc12	none
c1ccc(C2CSc3ccccc3N2)cc1 (centres undefined)	HSP90 inh 38 (no result: STAT3 inh, PPC-1+TRAIL kill, STAT3 act, STAT1 blocker) | HSP90 inh confirm inactive | FLuc counter inactive
CC(C)CN1C(=O)NC(NC(=O)c2ccco2)(C(F)(F)F)C1=O (centres undefined)	HSP90 inh 27 | HSP90 inh confirm inactive | FLuc counter inactive
Cc1ccccc1-c1nc2cc(N)ccc2o1	none
O=C(CN1C(=O)NC2(CCCC2)C1=O)OCCOc1cccc(Br)c1	none (no result: STAT3 inh, PPC-1+TRAIL kill, HSP90 inh, STAT3 act, STAT1 blocker)
CN(C)C(CNC(=O)C1CCN(S(=O)(=O)c2cccc(C(F)(F)F)c2)CC1)c1ccccc1 (centres undefined)	HSP90 inh 40 (no result: STAT3 inh, PPC-1+TRAIL kill, STAT3 act, STAT1 blocker) | HSP90 inh confirm inactive | FLuc counter inactive
Cc1ccccc1Oc1nc2c(C)cccn2c(=O)c1/C=C(\C#N)C(=O)NC1CCS(=O)(=O)C1 (centres undefined)	HSP90 inh 17 (no result: STAT3 inh, STAT3 act, STAT1 blocker) | HSP90 inh confirm 26 | FLuc counter inactive
Cc1ccc(N2CC(NS(=O)(=O)c3cccnc3)CC2=O)cc1C (centres undefined)	none (no result: STAT3 inh, PPC-1+TRAIL kill, HSP90 inh, STAT3 act, STAT1 blocker)
CNC(=S)N/N=C/c1ccc(-c2cccc(C(=O)O)c2)o1	HSP90 inh 26 (no result: STAT3 inh, STAT3 act, STAT1 blocker) | HSP90 inh confirm inactive | FLuc counter inactive
O=C(Nc1ccccc1)OCCN1CCN(Cc2ccccc2)CCC1=O	none
Cc1cccn2c(=O)c(/C=C(\C#N)C(=O)NC3CCS(=O)(=O)C3)c(Oc3ccccc3Cl)nc12 (centres undefined)	none (no result: STAT3 inh, PPC-1+TRAIL kill, STAT3 act, STAT1 blocker)
CCN(C(=O)c1cc2ccccc2o1)C12CC3CC(CC(C3)C1)C2	none (no result: TRAIL sens C8)
Cc1cc(COc2ccccc2)oc1C(=O)O	HSP90 inh 69 (no result: STAT3 inh, PPC-1+TRAIL kill, STAT3 act, STAT1 blocker) | HSP90 inh confirm 84 | FLuc counter 50
CCOc1ccc(C(=O)N2CCCC2)cc1	none
O=C1CCN(Cc2ccccc2)CCN1CCOc1ccccc1	HSP90 inh 17 (no result: STAT3 inh, PPC-1+TRAIL kill, STAT3 act, STAT1 blocker) | HSP90 inh confirm inactive | FLuc counter 21
O=C(O)c1cccc(COc2ccc3c(c2)CCC3)c1	TRAIL sens C8 63, HSP90 inh 83 (no result: STAT3 inh, STAT3 act, STAT1 blocker) | HSP90 inh confirm 95 | FLuc counter 93
Nc1ccc(-c2nc3ccc(C(=O)O)cc3s2)cc1	STAT3 inh 104, TRAIL sens C8 70, HSP90 inh 100, STAT1 blocker 89 | HSP90 inh confirm 101 | FLuc counter 92
Cc1ccc(C(=O)O)cc1-n1c(C)cc(C=O)c1C	none
Cc1ccc(C)c(Nc2nc(N)c3ccccc3n2)c1	HSP90 inh 17 | HSP90 inh confirm 23 | FLuc counter inactive
Cc1ccc(N(CCO)C(=S)Nc2ccccc2)cc1	none (no result: STAT3 inh, PPC-1+TRAIL kill, STAT3 act, STAT1 blocker)
COC(=O)CNc1n[nH]c(=S)[nH]c1=O	none
O=C1CNC(=S)N1c1nc(-c2ccccc2)cs1	none
Cc1ccc(O)c(Nc2c3ccccc3nc3ccccc23)c1	HSP90 inh 39 (no result: STAT3 inh, PPC-1+TRAIL kill, STAT3 act, STAT1 blocker) | HSP90 inh confirm inactive | FLuc counter inactive
Cc1ccc(C(=O)/C=C2\NCCNC2=O)cc1	none
CCc1ccc(S(=O)(=O)/N=C2\C=C(Nc3cccc(C(=O)O)c3)C(=O)c3ccccc32)cc1	HSP90 inh 69 (no result: STAT3 inh, PPC-1+TRAIL kill, STAT3 act, STAT1 blocker) | HSP90 inh confirm 82 | FLuc counter inactive
COc1cccc(-c2nnc(SCC(=O)Nc3cc(C)on3)o2)c1	none
COC(=O)c1ccc(-n2c(C)cc(C(=O)CCl)c2C)cc1	none
CC1CCN(c2nc3ccc(C(=O)O)cc3s2)CC1	STAT3 inh 109, HSP90 inh 97, STAT1 blocker 80 | HSP90 inh confirm 100 | FLuc counter 92
O=C(CSc1ncn(-c2ccccc2)n1)N1CCN(c2ccccc2)CC1	HSP90 inh 35 | HSP90 inh confirm inactive | FLuc counter inactive
CC(C)(C)c1ccc(NC(=O)Nc2ccc3ccccc3n2)cc1	none (no result: STAT3 inh, STAT3 act, STAT1 blocker)

Screening data (PubChem BioAssay)
